Experimental data published in ChEMBL document CHEMBL1121751, “Inhibition of thymidylate synthetase by 5-alkynyl-2'-deoxyuridylates” (J Med Chem, 1981).
The source made the active and inactive calls. The calls are words filed in the database; no cut-off is given here.

Assays:
Thymidylate synthase = molecular target: T1, Thymidylate synthase (Lactobacillus casei, UniProt P00469); assay: The compound was evaluated for the inhibition of dTMP synthetase from Lactobacillus casei; parameters: species or system Lacticaseibacillus casei
T1 sequence (P00469 whole entry): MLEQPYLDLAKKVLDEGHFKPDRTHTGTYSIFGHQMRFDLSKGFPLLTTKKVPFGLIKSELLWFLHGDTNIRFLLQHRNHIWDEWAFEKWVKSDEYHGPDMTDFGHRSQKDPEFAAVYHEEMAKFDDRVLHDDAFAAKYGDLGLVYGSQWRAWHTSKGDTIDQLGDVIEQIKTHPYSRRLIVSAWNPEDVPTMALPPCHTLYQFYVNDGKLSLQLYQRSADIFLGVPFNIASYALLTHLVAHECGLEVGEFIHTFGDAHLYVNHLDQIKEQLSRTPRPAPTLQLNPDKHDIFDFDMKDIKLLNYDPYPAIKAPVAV
Method in brief: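 dTMP synthetase came from a methotrexate-resistant strain of Lactobacillus casei and was purified. Activity was measured by a reported procedure in standard assay buffer. For time-dependent inactivation, enzyme was preincubated with nucleotide, with or without 0.1 mM CH₂-H₄folate, for up to 2 h. Aliquots were then diluted 10-fold into buffer containing 0.84 mM dUMP and 0.1 mM CH₂-H₄folate, and initial velocity was recorded.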

Mus musculus = species: Mus musculus; assay: Effect on mutant line lacking dThd kinase (S49/TK at 0.1 mM; No effect; format: functional
[1] = Compound was tested for cytotoxicity against Wild-type S49 cells; format: functional, cell-based; conditions: Mus musculus
[2] = Compound was tested for cytotoxicity towards (Wild-type and TK-) S49 cells at 0.1 mM; Not cytotoxic; format: cell-based; conditions: mouse, s49, 100 µM
[3] = Effective concentration to inhibit the growth of Wild-type S49 cells; format: functional, cell-based; conditions: Mus musculus
Method in brief: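 Growth-inhibition assay run by a previously reported procedure on wild-type S49 cells, with a thymidine kinase-deficient S49/TK⁻ line tested alongside. The 5-alkynyl-2'-deoxyuridine nucleosides were tested up to 0.1 mM. EC₅₀ is the concentration giving half-maximal growth inhibition.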

## O=c1[nH]c(=O)n([C@H]2C[C@H](O)[C@@H](COP(=O)(O)O)O2)cc1Cl
Thymidylate synthase
  Ki: 200 nM

## O=c1[nH]c(=O)n([C@H]2C[C@H](O)[C@@H](CO)O2)cc1C#CCCO
Mus musculus
  Effect: inactive
[1]
  EC50: 70000 nM

## CCCCC#Cc1cn([C@H]2C[C@H](O)[C@@H](CO)O2)c(=O)[nH]c1=O
[2]
  Cytotoxicity: Non-toxic

## O=c1[nH]c(=O)n([C@H]2C[C@H](O)[C@@H](CO)O2)cc1C#CCO
[2]
  Cytotoxicity: Non-toxic

## C#Cc1cn([C@H]2C[C@H](O)[C@@H](COP(=O)(O)O)O2)c(=O)[nH]c1=O
Thymidylate synthase
  Ki: 100 nM

## C#Cc1cn([C@H]2C[C@H](O)[C@@H](CO)O2)c(=O)[nH]c1=O
[3]
  EC50: 120 nM
Mus musculus
  Effect: inactive

## CCCCC#Cc1cn([C@H]2C[C@H](O)[C@@H](COP(=O)(O)O)O2)c(=O)[nH]c1=O
Thymidylate synthase
  Ki: 2600 nM

## O=c1[nH]c(=O)n([C@H]2C[C@H](O)[C@@H](COP(=O)(O)O)O2)cc1C#CCO
Thymidylate synthase
  Ki: 3000 nM

## O=c1[nH]c(=O)n([C@H]2C[C@H](O)[C@@H](COP(=O)(O)O)O2)cc1C#Cc1ccccc1
Thymidylate synthase
  Ki: 2000 nM

## O=c1[nH]c(=O)n([C@H]2C[C@H](O)[C@@H](COP(=O)(O)O)O2)cc1C#CCCO
Thymidylate synthase
  Ki: 1900 nM

## O=c1[nH]c(=O)n([C@H]2C[C@H](O)[C@@H](CO)O2)cc1C#Cc1ccccc1
[2]
  Cytotoxicity: Non-toxic
